# Source: ChEMBL document CHEMBL1255454, “Systematic approach to optimizing specifically targeted antimicrobial peptides against Streptococcus mutans” (2010)
# The source made the active and inactive calls. No cut-off for these calls is given here. Square brackets hold non-standard residues; d marks the D form. Peptide text beside a SMILES is read from it. Aoc = NCCCCCCCC(=O)O
# Key:
# Streptococcus mutans [1] = experiment: Antimicrobial activity against Streptococcus mutans UA159 assessed as inhibition of bacterial biofilm formation at 25 uM after 3 mins by fluorescence assay; type: functional
# Summary of the method: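 S. mutans UA159 overnight culture was diluted 1:5,000 in TH with 1% sucrose and grown as biofilm for 24 h. Biofilms were exposed 3 min at room temperature to 25 µM fluorescein-labelled peptide in HEPES/NaHCO3/NaCl/MgCl2 buffer with 0.1% CTAB, pH 7.4, then washed twice. Green fluorescence images were taken and biofilm-associated green pixels quantified as binding intensity units.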
# Streptococcus mutans [2] = experiment: Antimicrobial activity against Streptococcus mutans UA159 after 16 to 20 hrs by broth microdilution assay; type: functional
# Summary of the method: (§1)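 Broth microdilution. Twofold peptide dilutions were made in 50% BHI–50% sterile water for oral streptococci and in 1× Mueller-Hinton broth for the other bacteria. First round 500 to 0.97 µg/ml; a second round of 64 to 0.5 µg/ml was run in some cases, reporting its mode. Inoculum ~1 × 10^5 CFU/ml, 37°C for 16–20 h. Read A600; MIC taken as complete inhibition or ≥90% turbidity reduction versus peptide-free control.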
# Streptococcus sobrinus = experiment: Antimicrobial activity against Streptococcus sobrinus ATCC 33478 after 16 to 20 hrs by broth microdilution assay; type: functional; summary of the method: as §1
# Streptococcus sanguinis [3] = experiment: Antimicrobial activity against Streptococcus sanguinis NY101 after 16 to 20 hrs by broth microdilution assay; type: functional; summary of the method: as §1
# Streptococcus mitis [4] = experiment: Antimicrobial activity against Streptococcus mitis ATCC 903 after 16 to 20 hrs by broth microdilution assay; type: functional; summary of the method: as §1
# [5] = Antimicrobial activity against Streptococcus gordonii Challis DL1 after 16 to 20 hrs by broth microdilution assay; type: functional, Streptococcus gordonii str. Challis; summary of the method: as §1
# Staphylococcus aureus = experiment: Antimicrobial activity against methicillin-resistant Staphylococcus aureus after 16 to 20 hrs by broth microdilution assay; type: functional
# Summary of the method: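 MRSA grown aerobically in BHI at 37°C. Broth microdilution: 2-fold peptide dilutions in 1× Mueller-Hinton broth, first round 500 to 0.97 µg/ml; if activity below 62.5 µg/ml, sometimes a second round at 64 to 0.5 µg/ml, reporting the mode. Inoculum ~1 × 10^5 CFU/ml, 37°C for 16-20 h. A600 read. MIC = lowest concentration giving complete inhibition or ≥90% turbidity reduction versus peptide-free control.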
# Enterococcus faecalis = experiment: Antimicrobial activity against Enterococcus faecalis after 16 to 20 hrs by broth microdilution assay; type: functional; summary of the method: as §1
# Pseudomonas aeruginosa = experiment: Antimicrobial activity against Pseudomonas aeruginosa PAK after 16 to 20 hrs by broth microdilution assay; type: functional; summary of the method: as §1
# Escherichia coli = experiment: Antimicrobial activity against Escherichia coli W3110 after 16 to 20 hrs by broth microdilution assay; type: functional; summary of the method: as §1
# Streptococcus mutans [6] = experiment: Antimicrobial activity against Streptococcus mutans UA159 at 25 ug/ml after 30 mins by time-kill assay; type: functional
# Summary of the method: (§2)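 Time-kill. Overnight cultures were diluted in BHI to A600 0.08 and treated with peptide at 25 µg/ml for 30 s to 2 h. Aliquots were diluted 1:50 in BHI, held on ice, plated and counted after 24 h as surviving CFU/ml. Three independent experiments, mean with SD; unpaired Student t test.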
# Streptococcus mitis [7] = experiment: Antimicrobial activity against Streptococcus mitis ATCC 903 at 25 ug/ml after 30 mins by time-kill assay; type: functional, organism-based; summary of the method: as §2
# [8] = system: Streptococcus gordonii str. Challis; experiment: Antimicrobial activity against Streptococcus gordonii Challis DL1 at 25 ug/ml after 30 mins by time-kill assay; type: functional; summary of the method: as §2
# Streptococcus sanguinis [9] = experiment: Antimicrobial activity against Streptococcus sanguinis NY101 at 25 ug/ml after 30 mins by time-kill assay; type: functional, organism-based; summary of the method: as §2
# Streptococcus mutans [10] = experiment: Antimicrobial activity against Streptococcus mutans UA159 assessed as inhibition of viability of bacterial biofilm at 25 ug/ml treated for 1 min measured after 4 hrs; type: functional
# Summary of the method: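 S. mutans biofilms were seeded from overnight culture diluted 1:50 in TH broth with 0.5% sucrose, centrifuged, and grown 4 h anaerobically at 37°C. They were exposed to peptide in 1× PBS for about 1 min, washed, and given fresh TH broth without sucrose. Recovery was read as A600 after 4 h anaerobic incubation at 37°C. Three experiments; unpaired t test.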
# Streptococcus mutans [11] = experiment: Antimicrobial activity against Streptococcus mutans JM11 assessed as inhibition of bacterial biofilm formation at 50 uM after 10 mins; type: functional
# Summary of the method: (§3)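 Mixed-species biofilms were grown 24 h at 37°C anaerobically in TH with 50% filter-sterilized pooled human saliva and 1% sucrose. Inoculum: S. mutans JM11 at 1 × 10^6 CFU/well plus S. oralis, S. gordonii, S. sanguinis, S. mitis and S. salivarius at 2 × 10^5 CFU/well each. Survivors were plated on TH agar for total streptococci and on TH agar with 800 µg/ml spectinomycin for JM11. Detection limit 100 CFU/ml.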
# Streptococcus oralis = experiment: Antimicrobial activity against Streptococcus oralis assessed as inhibition of bacterial biofilm formation at 50 uM after 10 mins; type: functional; summary of the method: as §3
# Streptococcus gordonii = experiment: Antimicrobial activity against Streptococcus gordonii assessed as inhibition of bacterial biofilm formation at 50 uM after 10 mins; type: functional; summary of the method: as §3
# Streptococcus sanguinis [12] = experiment: Antimicrobial activity against Streptococcus sanguinis assessed as inhibition of bacterial biofilm formation at 50 uM after 10 mins; type: functional; summary of the method: as §3
# Streptococcus mitis [13] = experiment: Antimicrobial activity against Streptococcus mitis assessed as inhibition of bacterial biofilm formation at 50 uM after 10 mins; type: functional; summary of the method: as §3
# Streptococcus salivarius = experiment: Antimicrobial activity against Streptococcus salivarius assessed as inhibition of bacterial biofilm formation at 50 uM after 10 mins; type: functional; summary of the method: as §3
Compound,inhibition (Streptococcus mutans [1]),MIC (Streptococcus mutans [2]) [µg/mL],MIC (Streptococcus sobrinus) [µg/mL],MIC (Streptococcus sanguinis [3]) [µg/mL],MIC (Streptococcus mitis [4]) [µg/mL],MIC [5] [µg/mL],MIC (Staphylococcus aureus) [µg/mL],MIC (Enterococcus faecalis) [µg/mL],MIC (Pseudomonas aeruginosa) [µg/mL],MIC (Escherichia coli) [µg/mL],also measured
H-LIKHILHRL-NH2,Active,125,> 500,> 500,> 500,> 500,> 500,> 500,> 500,> 500,
CC[C@H](C)[C@H](NC(=O)[C@H](Cc1ccccc1)NC(=O)[C@H](Cc1cnc[nH]1)NC(=O)[C@H](CCCCN)NC(=O)[C@@H](NC(=O)[C@@H](N)Cc1ccccc1)[C@@H](C)CC)C(=O)N[C@@H](Cc1cnc[nH]1)C(=O)N[C@@H](CCCNC(=N)N)C(=O)N[C@@H](Cc1ccccc1)C(=O)NCCCCCCCC(=O)N[C@@H](CCCNC(=N)N)C(=O)N[C@@H](Cc1c[nH]c2ccccc12)C(=O)N[C@@H](CCCNC(=N)N)C(=O)N[C@@H](Cc1c[nH]c2ccccc12)C(=O)N[C@@H](CCCNC(=N)N)C(=O)N[C@@H](Cc1c[nH]c2ccccc12)C(=O)N[C@@H](Cc1ccccc1)C(N)=O (H-FIKHFIHRF[Aoc]RWRWRWF-NH2),,8,,32,16,32,32,,62.5,,Activity (Streptococcus mutans [6]): Active; Activity (Streptococcus mitis [7]): Active; Activity [8]: Active; Activity (Streptococcus sanguinis [9]): Active
H-FHFHLHFPSGSPFIKHFIHRF-NH2,Active,62.5,62.5,62.5,,,> 500,250,> 500,125,
H-LIKHILHRLGGGFHFHLHF-NH2,,16,32,62.5,,,62.5,32,250,250,
N=C(NCCCCCCNC(=N)NC(=N)Nc1ccc(Cl)cc1)NC(=N)Nc1ccc(Cl)cc1 [CHLORHEXIDINE],,,,,,,,,,,"inhibition (Streptococcus mutans [10]): Active; inhibition at 50 µM (Streptococcus mutans [11]; JM11, 10 min): 95%; inhibition at 50 µM (Streptococcus oralis): 95%; inhibition at 50 µM (Streptococcus gordonii): 95%; inhibition at 50 µM (Streptococcus sanguinis [12]): 95%; inhibition at 50 µM (Streptococcus mitis [13]): 95%; inhibition at 50 µM (Streptococcus salivarius): 95%"
H-FIKHFIHRF-NH2,Active,125,125,125,> 500,> 500,> 500,> 500,> 500,> 500,
H-WWSYWWTQW-NH2,Active,125,125,125,125,125,> 125,> 125,> 125,125,
H-WWYNWWQDW-NH2,,> 500,> 500,> 500,> 500,> 500,> 500,> 500,> 500,> 500,
H-FHFHLHFGGGFIKHFIHRF-NH2,,32,62.5,62.5,,,125,62.5,62.5,62.5,
H-FIKHFIHRFGGGRWRWRWF-NH2,Active,8,,32,32,32,32,,62.5,,Activity (Streptococcus mutans [6]): Active; Activity (Streptococcus mitis [7]): Active; Activity [8]: Active; Activity (Streptococcus sanguinis [9]): Active; inhibition (Streptococcus mutans [10]): Active; inhibition (Streptococcus mutans [11]): Active
